Drawing on PubChem BioAssay AID504382 (The Scripps Research Institute Molecular Screening Center, 2011), this text covers fluorescence artifact activation for 91 compounds.

The whole screen tested about 2,500 compounds, of which about 460 (18%) were called active. Not all results are given here. A number with no mark means an inactive call.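 The calls were made as follows: active = mean activation above a cutoff of low control average plus 3 SD from the earlier screen (cut at about 12% in these data); inactive = the rest.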

The experiment is described as follows: compound fluorescence interference without thin filaments, confirmation, artefact control for cardiac RTF calcium sensitizer project, biochemical (AID 504382). The conditions noted are these: IANBD fluorescence interference counterscreen, buffer, EC20 Ca2+; at 7.2 µM; hits give high values; scaled: EC20 calcium 0, EC100 calcium 100. The procedure, abridged:
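Also added: EC20 calcium, 0.472 mM; dosing: single nominal 7.2 µM compound dose, 0.7% DMSO final; timing: 15 min, 25 °C; detection: fluorescence intensity, excitation 480 nm, emission 540 nm; replicates: each compound tested in triplicate wells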
Background: A counterscreen serves to expose hits that act by an unwanted route or on another target.
Turning to `CCCN1C(=O)/C(=C/c2ccc(N3CCCC3)c(C)c2)NC1=S`, the fluorescence artifact activation was 0.06%. The value for `CN(C)c1ccc(N=Cc2nc(-c3ccccc3)oc2O)cc1` was 7.65%; that for `CCc1ccc(-n2c(O)c(C=NCCN(CC)CC)c(=O)[nH]c2=O)cc1` was 2.92%; that for `COc1ccc(C(=O)Nn2cnc3scc(-c4cccs4)c3c2=O)c(O)c1` was 7.33%. With `CCCN1C(=O)/C(=C/c2ccc(N3CCOCC3)cc2)NC1=S`, the fluorescence artifact activation was 131% (active). For `COc1ccc(OC)c(/C=C/c2nc3ccccc3[nH]c2=O)c1` the value was 0.12%; for `OCC[n+]1ccc(/C=C/c2c[nH]c3ccccc23)cc1`, 0%.

For `CN(C)c1ccc(/C=N/N(CCO)C2=NS(=O)(=O)c3ccccc32)cc1`, the fluorescence artifact activation was 0.26%. For `O=C(NCCc1ccc(F)cc1)c1cccc2c1C(=O)c1ccc(N3CCC(Cc4ccccc4)CC3)cc1S2(=O)=O` the value was 33.5% (active); for `O=C(/C=C/c1ccccc1[N+](=O)[O-])Nc1cccnc1`, 0.87%. In the case of `COc1ccc(C(=O)N/N=C/c2sc3ccccc3c2O)cc1`, the fluorescence artifact activation was 1.31%.

As to `Cc1nnc(SCC(=O)NC(C)(C)C)n1C1CCCCC1`, the fluorescence artifact activation was 10.9%. The value for `COc1cc(/C=N\NC(=O)CC(=O)NCCc2ccccc2)ccc1O` was 0.17%.

With `CCOC(=O)Cn1c(=NC(=O)c2cc(-c3cccs3)nc3ccccc23)sc2cc(S(N)(=O)=O)ccc21`, the fluorescence artifact activation is -0.11%. The value for `CCN1/C(=C2\SC(=S)N(Cc3ccccc3)C2=O)Sc2ccccc21` was 0.08%; that for `Cc1ccc(N=Cc2sc(O)c3ccccc23)cc1` was 0%; that for `CC1(c2ccc(OC(F)F)cc2)NC(=O)N(CC(=O)Nc2ccc(F)cc2)C1=O` (stereo unspecified) was 0%. In the case of `CN(C)c1ccc(/C=C(\C#N)C(=O)Nc2nc3c(s2)CCN(Cc2ccccc2)C3)cc1`, the fluorescence artifact activation is 0.06%.

As to `COc1ccc(N2CC(C(=O)Nc3nc(-c4ccccc4)c(C(C)=O)s3)CC2=O)c(OC)c1` (stereo unspecified), the fluorescence artifact activation was 0.16%.

Regarding `CCC(Oc1cc(Cl)ccc1Cl)C(=O)NNC(=O)CCC(=O)O` (stereo unspecified), the fluorescence artifact activation was 0.03%. For `CC1CC(C)(C)NC(=S)N1CCCC(=O)Nc1ccccc1F` (stereo unspecified), the fluorescence artifact activation is 0.07%. The value for `COC(=O)C1(C)NC(c2ccc(C)cc2)C2C(=O)N(c3ccc(F)cc3)C(=O)C21` (stereo unspecified) was 3.94%; that for `O=C1S/C(=C/c2ccc(N3CCOCC3)o2)C(=O)N1Cc1c(F)cccc1Cl` was 5.76%. With `CCN(CC)c1ccc(C=Nc2cc(C)ccc2C)c(O)c1`, the fluorescence artifact activation was 1.34%. For `CC(C)NC(=O)/C(C#N)=C\c1ccc(N(C)C)o1` the value was 48.4% (active).

Regarding `CCOC(=O)c1c(C#N)c(SCC(=O)Nc2ccc(OC)cc2)nc2c1CN(CC)CC2`, the fluorescence artifact activation is 25.1% (active). For `CN(C)Cc1c(O)ccc2c1O/C(=C\C=C\c1ccccc1)C2=O`, the fluorescence artifact activation is 0.37%.

With `Cc1onc(-c2ccccc2)c1C(=O)Nc1nc(-c2cc(F)ccc2F)cs1`, the fluorescence artifact activation is 0.13%. With `CC(Oc1ccc(S(=O)(=O)N2CCCC2)cc1[N+](=O)[O-])C(=O)N(C)c1ccccc1` (stereo unspecified), the fluorescence artifact activation was 0.2%. For `CCOC(=O)CSc1nc2c(c(=O)n(C)c(=O)n2C)n1Cc1ccccc1F` the value was 502% (active); for `Cc1ccc(C)c(N2CCN(C(=O)c3cc4ccccn4n3)CC2)c1`, 4.58%. Take `N#CC1(NC(=O)CN2CCN(S(=O)(=O)c3ccccc3F)CC2)CCCC1`: the fluorescence artifact activation is -0.12%. The value for `CCCN1CC=C2C(C#N)=C(N)C(C#N)(C#N)C(c3cccc(OC)c3OC)C2C1` (stereo unspecified) was 0.1%.

Regarding `COc1ccc(/C=C2\SC(=S)N(CCCC(=O)Nc3ccccn3)C2=O)cc1OC`, the fluorescence artifact activation was 0.11%. For `CCOc1ccccc1N1CCN(CC(=O)N(CC(C)C)c2c(N)n(CC(C)C)c(=O)[nH]c2=O)CC1` the value was 13.8% (active); for `CSCC(O)Cn1ncc2ccccc2c1=O` (stereo unspecified), -0.02%. The value for `O=C1NC(=S)S/C1=C/c1ccc(N2CCOCC2)o1` was 1.59%; that for `O=C(NCC1CC1)Nc1cccc(Cl)c1` was 0.16%. In the case of `CCOc1ccccc1N1CCN(CC(=O)c2c(N)n(C)c(=O)n(C)c2=O)CC1`, the fluorescence artifact activation was 2.53%. `O=C(c1ccc(F)cc1)N1CCN=C1c1ccccc1`: the fluorescence artifact activation is 0.24%.

For `C[C@H](CO)N1C[C@H](C)[C@@H](CN(C)C(=O)Nc2ccc(F)cc2)Oc2ccc(NS(C)(=O)=O)cc2C1=O`, the fluorescence artifact activation is 0.09%. The value for `COc1ccc(S(=O)(=O)N(CC(C)C)C2CCS(=O)(=O)C2)cc1OC` (stereo unspecified) was 2.69%; that for `COc1[nH]c(/N=C/c2ccccc2)c(C#N)c1C#N` was 0.1%; that for `Cc1cc(C(=O)NNC(=S)NCc2ccccc2)cs1` was -0.07%. For `COc1ccccc1C(=O)Nc1nnn(C)n1` the value was -0.09%; for `O=C(CSc1nnc(COc2ccccc2)o1)N1CCN(c2ccccc2)CC1`, 12% (active); for `CSc1nnc(-c2ccc(S(=O)(=O)N3CCCC3)cc2)n1C`, 0.02%. On to `C[C@H]1CN([C@@H](C)CO)C(=O)c2cccc(NC(=O)c3nc4ccccc4s3)c2O[C@H]1CN(C)C(=O)Nc1ccc(F)cc1`, for which the fluorescence artifact activation is 0.31%.

Take `Cc1ccc(C)c(N2CCN(C(=O)CN3C(=S)NC(C)(C)CC3C)CC2)c1` (stereo unspecified): the fluorescence artifact activation is 8.59%.

Regarding `Cc1ccc(Cn2nc(C)c(NC(=O)C3(C)CC3(Br)Br)c2C)cc1` (stereo unspecified), the fluorescence artifact activation was 6.32%. On to `CC(=O)Nc1ccc2cc3ccc(NC(C)=O)cc3nc2c1`, for which the fluorescence artifact activation was 11.6%. The value for `Nc1ccc2c(O)cc(S(=O)(=O)O)cc2c1` was 0.19%; that for `COc1cccc2c1C(=O)c1c(O)c3c(c(O)c1C2=O)C[C@@](O)(C(=O)CO)C[C@@H]3O[C@H]1C[C@H](N)[C@H](O)[C@H](C)O1` was -0.07%.

On to `O=C1/C(=C/C=C/c2ccccc2)Oc2c1ccc(O)c2CN1CCN(CCO)CC1`, for which the fluorescence artifact activation is 46.6% (active). Take `O=C1c2cccc3cccc(c23)C(=O)N1CC1CCN(S(=O)(=O)c2ccc(F)cc2)CC1`: the fluorescence artifact activation is 34.6% (active).

Turning to `COc1ccccc1CNC(=O)COC(=O)c1cccc(S(=O)(=O)N2CCOCC2)c1`, the fluorescence artifact activation was 0.16%. For `Cc1cc(NS(C)(=O)=O)c(=O)n(Cc2cccc(F)c2)c1`, the fluorescence artifact activation is 0.35%. For `Cc1cc(C)nc(NS(=O)(=O)c2ccc(NC(=O)CSc3nc4ccccc4[nH]3)cc2)n1` the value was 0.03%; for `C=CCNC(=S)N(CC=C)C1CCS(=O)(=O)C1` (stereo unspecified), 0.07%; for `Cc1ccc(Cn2cc(CCC(=O)O)c3ccccc32)cc1`, 2.34%. For `O=C(O)CCC(=O)Nc1cc(C(F)(F)F)cc(C(F)(F)F)c1` the value was 3.32%; for `COc1ccccc1C(=O)Oc1ccc2c(c1)O/C(=C\c1ccncc1)C2=O`, 8.13%. On to `O=C(O)C1CCC(CNCc2ccccc2Cl)CC1` (stereo unspecified), for which the fluorescence artifact activation is 0.76%. For `COc1cc(CCCN2C(=S)NC[C@@H]2CC2CCCCC2)cc(OC)c1OC` the value was 7.7%. For the compound `O=C(COc1ccc(Cl)cc1[N+](=O)[O-])N1CCCCC1`, the fluorescence artifact activation is 18.1% (active). The value for `CN1C(=O)/C(=C/C=C2\SCCN2C)OC1=S` was 1.7%. For `CCCCOc1cccc(C2C(C(=O)c3cccs3)=C(O)C(=O)N2Cc2cccnc2)c1` (stereo unspecified), the fluorescence artifact activation is -0.01%. For `CCCCNc1nc(-c2ccccc2)nc(-n2ccnc2)n1`, the fluorescence artifact activation was 1.09%.

`O=C(C1CCN(Cc2ccc(OCc3ccccc3)cc2)CC1)N1CCCC1`: the fluorescence artifact activation was 0.13%. The value for `Cc1c(N=C2N=C(NC(=O)Nc3ccc(Cl)cc3)c3ccccc32)c(=O)n(-c2ccccc2)n1C` was 20.3% (active); that for `CC(=O)/C(C=Nc1noc(C)c1Br)=C(\C)O` was 11.4%; that for `CCOCCCn1c(=NC(=O)c2cccs2)c(C#N)cc2c(=O)n3cccc(C)c3nc21` was 1.11%. Regarding `N#C/C(=C/c1ccc(N2CCCCC2)o1)C(=O)Nc1ccc(Cl)cc1`, the fluorescence artifact activation was 36.7% (active). Take `CCOc1ccc(Cn2nnc(C(=O)NCCc3ccccc3)c2N)cc1`: the fluorescence artifact activation is 40.2% (active). With `Cc1ccc(Cl)c(NC(=O)CN(C)CC(=O)Nc2ccc(F)c(F)c2F)c1Cl`, the fluorescence artifact activation is 0.02%.

As to `Cc1nc2c(C#N)cnn2c2c1CCN(Cc1ccccc1)N2C`, the fluorescence artifact activation is 138% (active). For `CC1CCN(S(=O)(=O)c2ccc(N=NC3=C(O)CC(C)(C)CC3=O)cc2)CC1`, the fluorescence artifact activation is 1.03%.

Turning to `O=C(Nc1cc2c(cc1Br)OCCCO2)c1cccnc1`, the fluorescence artifact activation was -0.06%. Regarding `CCCC1OC23CCCCC2C(C#N)(C#N)C1(C#N)C(=N)O3` (stereo unspecified), the fluorescence artifact activation was 36.8% (active). The value for `Cc1ccc([C@@H]2C3COCC=C3C(C#N)=C(N)C2(C#N)C#N)o1` (stereo partly specified) was 0.32%. For `Nc1ccc(S(N)(=O)=O)cc1N` the value was 196% (active); for `O=S(=O)(/C=C/c1ccccc1)N1CCc2ccccc2C1`, 0.07%; for `COC(=O)C[n+]1cccc2ccccc21`, 81.3% (active). On to `O=[N+]([O-])c1ccc(NN=Cc2cccc3ccccc23)nc1`, for which the fluorescence artifact activation is 7.52%.

`CCOC(=O)C1(Cc2cccc(OC)c2)CCCN(Cc2nccn2CC)C1` (stereo unspecified): the fluorescence artifact activation is 0.29%. The value for `COc1ccc(S(=O)(=O)N2CCC(C(=O)NC(C)CCc3ccccc3)CC2)cc1` (stereo unspecified) was -0.01%; that for `O=C1N/C(=C\c2ccsc2)C(=O)N1Cc1ccc(F)cc1` was 0.11%; that for `COc1cc(N2CCCC2)c(OC)cc1/C=C1/NC(=S)NC1=O` was 16.7% (active). The value for `CCOC(=O)Cc1csc(CC(N)=O)n1` was 2.47%; that for `CN1CCCN(Cc2cccc3ccccc23)CC1` was 0.24%. The value for `O=C(CCc1ccc(S(=O)(=O)N2CCOCC2)cc1)OCC(=O)c1ccccc1` was 6.03%.
